ChEMBL document CHEMBL1145814, “Antiretroviral activity of semisynthetic derivatives of glycopeptide antibiotics” (J Med Chem, 2003)
pEC50, pIC50: −log10 of the molar value. Converted amounts (≈) assume the structure as drawn.

What was measured:
[1] = test system: Human immunodeficiency virus 1; experiment: Effective concentration of compound required to protect human T-lymphocytic cells against the cytopathogenicity of HIV-1; type: functional, organism-based; conditions: Human immunodeficiency virus 1
Mus musculus [2] = organism: Mus musculus; experiment: Minimal inhibitory concentration required to cause a microscopic detectable alteration of C3H/3T3 embryo murine fibroblast cell morphology; type: functional
Method in brief: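 Uninfected C3H/3T3 murine embryo fibroblast cultures were exposed to test compound and checked microscopically for changes in cell morphology. The MIC is the concentration causing a microscopically detectable alteration of morphology.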

MOLT-4 = experiment: Inhibitory concentration of compound against proliferation of human T-lymphocytic cells MOLT-4/C8 was determined; type: functional, cell-based
Method in brief: (§1)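 (5–7.5) × 10^4 cells per well were incubated with test compound at 37 °C in a humidified CO2 atmosphere. L1210 murine leukemia cells grew for 48 h, and CEM and Molt4/clone 8 human lymphocytes grew for 72 h. Cells were then counted with a Coulter counter. IC50 is the concentration inhibiting proliferation by 50%.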

[3] = test system: Human immunodeficiency virus 2; experiment: Concentration required to protect human T-lymphocytic cells against the cytopathogenicity of HIV-2; type: functional, organism-based; conditions: Human immunodeficiency virus 2
CCRF-CEM = experiment: Inhibitory concentration against proliferation of human T-lymphocytic (CEM) cells; type: functional, cell-based; conditions: Homo sapiens, CCRF-CEM; method in brief: as §1
Mus musculus [4] = organism: Mus musculus; experiment: Effective concentration of compound required to protect C3H/3T3 embryo murine fibroblasts against the MSV induced transformation; type: functional, organism-based; conditions: Mus musculus, C3H/3T3
Method in brief: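 Monolayer murine embryo fibroblast C3H/3T3 cultures were infected with Moloney murine sarcoma virus at 75 focus-forming units and cultured with test compound. Transformation was examined microscopically on day 6 postinfection. EC50 is the concentration protecting cells against MSV-induced transformation by 50%.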

L1210 = experiment: Inhibitory concentration of compound against proliferation of murine lukemia cells L1210 was determined; type: functional, cell-based; conditions: Mus musculus; method in brief: as §1

Structure (SMILES)	pEC50 [1]	MIC (Mus musculus [2]) [µM]	pIC50 (MOLT-4)	pEC50 [3]	pIC50 (CCRF-CEM)	pEC50 (Mus musculus [4])	pIC50 (L1210)
CCCCc1ccc(CNCc2c(O)cc3c(c2O)-c2cc(ccc2O)C2NC(=O)C4NC(=O)C5NC(=O)C(Cc6ccc(c(Cl)c6)Oc6cc4cc(c6O)Oc4ccc(cc4Cl)C(O)C(NC2=O)C(=O)N[C@H]3C(=O)NC)NC(=O)C(N)c2ccc(O)c(c2)Oc2cc(O)cc5c2)cc1 (some centres undefined)	5.01	20 (≈ 27.7 µg/mL)	< 4.00	4.92	< 4.00	< 5.40	< 4.00
NCCCCCCCCCCNC(=O)[C@@H]1NC(=O)C2NC(=O)C(NC(=O)C3NC(=O)C4NC(=O)C(Cc5ccc(c(Cl)c5)Oc5cc3cc(c5O)Oc3ccc(cc3Cl)C2O)NC(=O)C(N)c2ccc(O)c(c2)Oc2cc(O)cc4c2)c2ccc(O)c(c2)-c2c(O)cc(O)cc21 (some centres undefined)	5.19	20 (≈ 27.1 µg/mL)	3.65	4.92	3.40	< 5.40	3.30
COC(=O)[C@H]1NC(=O)C2NC(=O)C(NC(=O)[C@@H]3NC(=O)[C@H]4NC(=O)[C@H](NC(=O)[C@H](N)c5ccc(O)c(c5)Oc5cc4cc(O)c5C)[C@H](O)c4ccc(cc4)Oc4cc3cc(c4OC3OC(CO[C@H]4O[C@H](C)[C@@H](O)[C@@H](O)[C@@H]4O)C(O)C(O)C3OC3OC(CO)C(O)C(O)C3OC3OCC(O)C(O)C3O)Oc3ccc(cc3)[C@H]2O[C@@H]2C[C@@H](N)[C@@H](O)[C@@H](C)O2)c2ccc(O)c(c2)-c2c(O[C@@H]3O[C@H](CO)[C@@H](O)[C@@H](O)[C@@H]3O)cc(O)cc21 (some centres undefined)	< 3.60	> 100	< 3.30	< 3.60	< 3.30	< 4.00	< 3.30
NC1C(=O)NC2Cc3ccc(c(Cl)c3)Oc3cc4cc(c3O)Oc3ccc(cc3Cl)C(O)C3NC(=O)C(NC(=O)C4NC(=O)C(NC2=O)c2cc(O)cc(c2)Oc2cc1ccc2O)c1ccc(O)c(c1)-c1c(O)cc(O)cc1[C@H](C(=O)NC1C2CC4CC(C2)CC1C4)NC3=O (some centres undefined)	5.15	> 100	4.59	5.22	3.91	5.68	4.52
CCCCc1ccc(CNCc2c(O)cc3c(c2O)-c2cc(ccc2O)C2NC(=O)C4NC(=O)C5NC(=O)C(Cc6ccc(c(Cl)c6)Oc6cc4cc(c6O)Oc4ccc(cc4Cl)C(O)C(NC2=O)C(=O)N[C@H]3C(=O)NC)NC(=O)C(NC(=O)OC(C)(C)C)c2ccc(O)c(c2)Oc2cc(O)cc5c2)cc1 (some centres undefined)	5.22	20 (≈ 29.7 µg/mL)	< 4.00	4.92	< 4.00	< 5.40	4.15
CN[C@@H](CC(C)C)C(=O)NC1C(=O)N[C@@H](CC(N)=O)C(=O)NC2C(=O)NC3C(=O)NC(C(=O)N[C@@H](C(=O)O)c4cc(O)cc(O)c4-c4cc3ccc4O)C(O)c3ccc(c(Cl)c3)Oc3cc2cc(c3O)Oc2ccc(cc2Cl)C1O (some centres undefined)	4.19	> 100	< 3.30	< 3.60	< 3.30	< 4.00	< 3.30
CCCCCCCCCCNC(=O)[C@H]1NC(=O)[C@H]2NC(=O)[C@H](NC(=O)[C@@H]3NC(=O)[C@H](CC(N)=O)NC(=O)[C@H](NC(=O)[C@@H](CC(C)C)NC)[C@H](O)c4ccc(c(Cl)c4)Oc4cc3cc(c4O[C@@H]3O[C@H](CO)[C@@H](O)[C@H](O)[C@H]3O[C@H]3C[C@](C)(N)C(O)[C@H](C)O3)Oc3ccc(cc3Cl)[C@H]2O)c2ccc(O)c(c2)-c2c(O)cc(O)cc21 (some centres undefined)	< 5.00	20 (≈ 31.8 µg/mL)	< 5.00	< 5.00	4.52	< 5.40	4.52
CCCCCCCCCCNCc1c(O)cc2c(c1O)-c1cc(ccc1O)C1NC(=O)C3NC(=O)C4NC(=O)C(Cc5ccc(c(Cl)c5)Oc5cc3cc(c5O)Oc3ccc(cc3Cl)C(O)C(NC1=O)C(=O)N[C@H]2C(=O)NCCCN(C)C)NC(=O)C(N)c1ccc(O)c(c1)Oc1cc(O)cc4c1 (some centres undefined)	5.85	–	< 4.00	5.21	< 4.00	–	4.32
CCCCCCCCCCNCc1c(O)cc2c(c1O)-c1cc(ccc1O)[C@H]1NC(=O)[C@@H]3NC(=O)[C@H](CC(N)=O)NC(=O)[C@H](NC(=O)[C@@H](CC(C)C)NC)[C@H](O)c4ccc(c(Cl)c4)Oc4cc3cc(c4O[C@@H]3O[C@H](CO)[C@@H](O)[C@H](O)[C@H]3O[C@H]3C[C@](C)(N)[C@@H](O)[C@H](C)O3)Oc3ccc(cc3)[C@@H](O[C@H]3C[C@](C)(N)[C@@H](O)[C@H](C)O3)[C@H](NC1=O)C(=O)N[C@@H]2C(=O)O	< 4.70	–	4.57	< 4.70	4.62	–	4.72
CNC(=O)[C@H]1NC(=O)[C@H]2NC(=O)[C@H](NC(=O)[C@@H]3NC(=O)[C@H](CC(N)=O)NC(=O)[C@H](NC(=O)[C@@H](CC(C)C)NC)[C@H](O)c4ccc(c(Cl)c4)Oc4cc3cc(c4O[C@@H]3O[C@H](CO)[C@@H](O)[C@H](O)[C@H]3O[C@H]3C[C@](C)(N)[C@@H](O)[C@H](C)O3)Oc3ccc(cc3)[C@H]2O[C@H]2C[C@](C)(N)[C@@H](O)[C@H](C)O2)c2ccc(O)c(c2)-c2c(O)cc(O)cc21	< 3.60	–	< 3.30	< 3.60	< 3.30	–	< 3.30
COC(=O)[C@@H]1NC(=O)C2NC(=O)C(NC(=O)C(N)c3cc(Oc4ccc(CC(NC(=O)OCc5ccccc5)C(=O)O)cc4Cl)c(O)c(c3)Oc3ccc(cc3Cl)C2O)c2ccc(O)c(c2)-c2c(O)cc(O)cc21 (some centres undefined)	4.60	–	< 3.30	4.07	< 3.30	–	< 3.30
CCCCCCCCCCNC(=O)[C@H]1NC(=O)[C@H]2NC(=O)[C@H](NC(=O)[C@@H]3NC(=O)[C@H](CC(N)=O)NC(=O)[C@H](NC(=O)[C@@H](CC(C)C)NC)[C@H](O)c4ccc(c(Cl)c4)Oc4cc3cc(c4O[C@@H]3O[C@H](CO)[C@@H](O)[C@H](O)[C@H]3O[C@H]3C[C@](C)(N)[C@@H](O)[C@H](C)O3)Oc3ccc(cc3)[C@H]2O[C@H]2C[C@](C)(N)[C@@H](O)[C@H](C)O2)c2ccc(O)c(c2)-c2c(O)cc(O)cc21	< 5.00	–	4.68	< 5.00	5.03	–	4.54
COC(=O)[C@@H]1NC(=O)C2NC(=O)C(NC(=O)C(NC(=O)OC(C)(C)C)c3cc(Oc4ccc(CC(NC(=O)OCc5ccccc5)C(=O)O)cc4Cl)c(O)c(c3)Oc3ccc(cc3Cl)C2O)c2ccc(O)c(c2)-c2c(O)cc(O)cc21 (some centres undefined)	4.77	> 100	–	4.77	< 3.60	4.06	–
NC1Cc2ccc(c(Cl)c2)Oc2cc3cc(c2O)Oc2ccc(cc2Cl)C(O)C2NC(=O)C(NC(=O)C3NC(=O)C(c3cc(O)cc(Oc4cc(C5NC(=S)N(c6ccccc6)C5=O)ccc4O)c3)NC1=O)c1ccc(O)c(c1)-c1c(O)cc(O)cc1[C@H](C(=O)O)NC2=O (some centres undefined)	4.82	> 100	–	4.43	< 3.60	4.57	–
NC1C(=O)NC2Cc3ccc(c(Cl)c3)Oc3cc4cc(c3O)Oc3ccc(cc3Cl)C(O)C(C(=O)O)NC(=O)C(c3ccc(O)c(-c5c(O)cc(O)cc5[C@@H](N)C(=O)O)c3)NC(=O)C4NC(=O)C(NC2=O)c2cc(O)cc(c2)Oc2cc1ccc2O (some centres undefined)	4.66	> 100	–	4.49	< 3.60	4.85	–
CCCCCCCCCCCCCCCCCCNCc1c(O)cc2c(c1O)-c1cc(ccc1O)C1NC(=O)C3NC(=O)C4NC(=O)C(Cc5ccc(c(Cl)c5)Oc5cc3cc(c5O)Oc3ccc(cc3Cl)C(O)C(NC1=O)C(=O)N[C@H]2C(=O)O)NC(=O)C(N)c1ccc(O)c(c1)Oc1cc(O)cc4c1 (some centres undefined)	5.35	100 (≈ 148 µg/mL)	–	5.11	4.66	5.77	–
